B1: Osa-1-4 twister ribozyme (parent)
chain: CCGCCUAACACUGCCAAUGCCGGUCCCAAGCCCGGAUAAAAGUGGAGGGGGCGG

This data set covers variants of B1. Description: self-cleavage, relative activity (ratio to wild type); higher = more cleavage; co-transcriptional. The essentials:
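For each read, cleavage status was taken from whether upstream sequence was present. The reads came from an Oryza sativa twister ribozyme of 54 nucleotides, whose DNA template was synthesised with 97 % wild-type base and 1 % of each other base at the 48 positions downstream of the cleavage site. The template was transcribed in vitro at 37 °C for 2 h with co-transcriptional self-cleavage, and the RNA was reverse-transcribed using a template-switching oligonucleotide, PCR-amplified and deep-sequenced. Relative activity is the fraction cleaved normalised to wild type.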
For CCGCCUAACACUGCCAAUGCCGGUCGCAAGCCCGGAUAAAGGUGGAGGGGGCGG, the self-cleavage is 0.09.

For CCGCCUAACACUGCCAAUGCCGGUCACAAGCCCGGAUAAAGGUGGAGGGGGCGG, the self-cleavage is 0.05.

With CCGCCUAACACUGCCAAUGCCGGUCUCAAGCCCGGAUAAAGGUGGAGGGGGCGG, the self-cleavage was 0.17. Regarding CCGCCUAACACUACCAAUGCCGGUCCCAAGCCCGGAUAAAGGUGGAGGGGGCGG, the self-cleavage is 0.06. For CCGCCUAACACUCCCAAUGCCGGUCCCAAGCCCGGAUAAAGGUGGAGGGGGCGG, the self-cleavage worked out at 0.03. Take CCGCCUAACACUUCCAAUGCCGGUCCCAAGCCCGGAUAAAGGUGGAGGGGGCGG: the self-cleavage is 0.04. On to CCGCCUAACACUGCCAAUGCGGGUCCCAAGCCCGGAUAAAGGUGGAGGGGGCGG, for which the self-cleavage was determined as 0.13. For CCGCCUAACACUGCCAAUGCUGGUCCCAAGCCCGGAUAAAGGUGGAGGGGGCGG the value was 0.75; for CCGCCUAACACUGCCAAUGCAGGUCCCAAGCCCGGAUAAAGGUGGAGGGGGCGG, 0.22.

Take CCGCCUAACACUGCCAAUGCCGGUCCCAAGUCCGGAUAAAGGUGGAGGGGGCGG: the self-cleavage turned out to be 0.17.

Take CCGCCUAACACUGCCAAUGCCGGUCCCAAGGCCGGAUAAAGGUGGAGGGGGCGG: the self-cleavage was 0.11. For the variant CCGCCUAACACUGCCAAUGCCGGUCCCAAGACCGGAUAAAGGUGGAGGGGGCGG, the self-cleavage turned out to be 0.04.

On to CCGCCUAACACUGCCAAUGCCGGUCCGAAGCCCGGAUAAAGGUGGAGGGGGCGG, for which the self-cleavage came out at 0.04. CCGCCUAACACUGCCAAUGCCGGUCCUAAGCCCGGAUAAAGGUGGAGGGGGCGG: the self-cleavage was found to be 0.09. As for CCGCCUAACACUGCCAAUGCCGGUCCAAAGCCCGGAUAAAGGUGGAGGGGGCGG, the self-cleavage came to 0.09.

With CCGCCUAACACUGCCAAUGCCGGUCCCAAGCCCGGAUAAAGGUGGAGGGGGUGG, the self-cleavage is 0.88.

Turning to CCGCCUAACACUGCCAAUGCCGGUCCCAAGCCCGGAUAAAGGUGGAGGGGGAGG, the self-cleavage is 0.84.

With CCGCCUAACACUGCCAAUGCCGGUCCCAAGCCCGGAUAAAGGUGGAGGGGGGGG, the self-cleavage was 0.84.

For the variant CCGCCUAACACUGCCAAUGCCGGUCCCAAGCCCGGAUAAAGGUGGUGGGGGCGG, the self-cleavage stood at 0.08. Take CCGCCUAACACUGCCAAUGCCGGUCCCAAGCCCGGAUAAAGGUGGCGGGGGCGG: the self-cleavage amounted to 0.06. For CCGCCUAACACUGCCAAUGCCGGUCCCAAGCCCGGAUAAAGGUGGGGGGGGCGG, the self-cleavage came out at 0.07. Regarding CCGCCUAAUACUGCCAAUGCCGGUCCCAAGCCCGGAUAAAGGUGGAGGGGGCGG, the self-cleavage came out at 0.11. In the case of CCGCCUAAGACUGCCAAUGCCGGUCCCAAGCCCGGAUAAAGGUGGAGGGGGCGG, the self-cleavage stood at 0.22. Turning to CCGCCUAAAACUGCCAAUGCCGGUCCCAAGCCCGGAUAAAGGUGGAGGGGGCGG, the self-cleavage is 0.08. Consider CCGCCUAACACUGGCAAUGCCGGUCCCAAGCCCGGAUAAAGGUGGAGGGGGCGG, for which the self-cleavage was 0.14. CCGCCUAACACUGACAAUGCCGGUCCCAAGCCCGGAUAAAGGUGGAGGGGGCGG: the self-cleavage was 0.07. As for CCGCCUAACACUGUCAAUGCCGGUCCCAAGCCCGGAUAAAGGUGGAGGGGGCGG, the self-cleavage was determined as 0.24. Consider CCGCCUAACACUGCCAAUGCCGGUCCCAAGCUCGGAUAAAGGUGGAGGGGGCGG, for which the self-cleavage is 0.08.

For CCGCCUAACACUGCCAAUGCCGGUCCCAAGCACGGAUAAAGGUGGAGGGGGCGG, the self-cleavage amounted to 0.06. With CCGCCUAACACUGCCAAUGCCGGUCCCAAGCGCGGAUAAAGGUGGAGGGGGCGG, the self-cleavage was 0.13. As to CCGCCUAUCACUGCCAAUGCCGGUCCCAAGCCCGGAUAAAGGUGGAGGGGGCGG, the self-cleavage turned out to be 0.1. In the case of CCGCCUAACACUGCAAAUGCCGGUCCCAAGCCCGGAUAAAGGUGGAGGGGGCGG, the self-cleavage turned out to be 0.18. Regarding CCGCCUAACACUGCUAAUGCCGGUCCCAAGCCCGGAUAAAGGUGGAGGGGGCGG, the self-cleavage was 0.22.

In the case of CCGCCUAACACUGCGAAUGCCGGUCCCAAGCCCGGAUAAAGGUGGAGGGGGCGG, the self-cleavage came out at 0.28.

Consider CCGCCUAACACUGCCAAUGCCGGUCCCAAGCCUGGAUAAAGGUGGAGGGGGCGG, for which the self-cleavage stood at 0.12.

On to CCGCCUAACACUGCCAAUGCCGGUCCCAAGCCGGGAUAAAGGUGGAGGGGGCGG, for which the self-cleavage came to 0.1. With CCGCCUAACACUGCCAAUGCCGGUCCCAAGCCAGGAUAAAGGUGGAGGGGGCGG, the self-cleavage was found to be 0.07. In the case of CCGCCUAACACUGCCAAUCCCGGUCCCAAGCCCGGAUAAAGGUGGAGGGGGCGG, the self-cleavage is 0.08. In the case of CCGCCUAACACUGCCAAUACCGGUCCCAAGCCCGGAUAAAGGUGGAGGGGGCGG, the self-cleavage came to 0.17. Then CCGCCUAACACUGCCAAUUCCGGUCCCAAGCCCGGAUAAAGGUGGAGGGGGCGG, with 0.09. Regarding CCGCCUAACACUGCCAAUGGCGGUCCCAAGCCCGGAUAAAGGUGGAGGGGGCGG, the self-cleavage came out at 0.12. On to CCGCCUAACACUGCCAAUGACGGUCCCAAGCCCGGAUAAAGGUGGAGGGGGCGG, for which the self-cleavage stood at 0.85. CCGCCUAACACUGCCAAUGUCGGUCCCAAGCCCGGAUAAAGGUGGAGGGGGCGG: the self-cleavage worked out at 0.85. On to CCGCCUAACACUGCCAAUGCCGGUACCAAGCCCGGAUAAAGGUGGAGGGGGCGG, for which the self-cleavage came to 0.07. Consider CCGCCUAACACUGCCAAUGCCGGUUCCAAGCCCGGAUAAAGGUGGAGGGGGCGG, for which the self-cleavage was found to be 0.16.

In the case of CCGCCUAACACUGCCAAUGCCGGUGCCAAGCCCGGAUAAAGGUGGAGGGGGCGG, the self-cleavage is 0.06. For CCGCCUAACAGUGCCAAUGCCGGUCCCAAGCCCGGAUAAAGGUGGAGGGGGCGG, the self-cleavage was 0.18. Then CCGCCUAACAUUGCCAAUGCCGGUCCCAAGCCCGGAUAAAGGUGGAGGGGGCGG, with 0.34; and CCGCCUAACAAUGCCAAUGCCGGUCCCAAGCCCGGAUAAAGGUGGAGGGGGCGG, with 0.12.

Values taken from the RNAGym collection of RNA variant scans (doi:10.1002/anie.201605470).
